Laboratory results published in ChEMBL document CHEMBL1129377, “Synthesis, structure-activity relationships, and the effect of polyethylene glycol on inhibitors of phosphatidylinositol-specific phospholipase C from Bacillus cereus” (J Med Chem, 1996).

How the values were obtained:
[1] = Inhibition of Phosphoinositide specific phospholipase C (PI-PLC) from Bacillus cereus on the internal face of the cell membrane.
Summary of the method: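 Single-phase aqueous assay: recombinant B. cereus PI-PLC, final 5 nM, with 0.25 mM NPIP in 100 mM HEPES, 1 mM EDTA, pH 7, 0.008% PEG-8000, 25 °C. Inhibitor kept at least tenfold below cmc and added before substrate and enzyme. Initial rates at 399 nm over 4 min. IC50 is the mean of two experiments. Ki came from varying NPIP 0.1-0.5 mM at two inhibitor levels, fitted to competitive inhibition.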

[2] = tested on: Bacillus cereus; experiment: Compound was tested for the inhibition of Phosphoinositide specific phospholipase C (PI-PLC) in the presence of buffer at concentration of 40.0 mM; design: scale not given: the % may be the effect or the level left
Summary of the method: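 Recombinant B. cereus PI-PLC, final 5 nM, with 0.25 mM NPIP (D-enantiomer) in 100 mM HEPES, 1 mM EDTA, pH 7, no PEG-600, 25 °C. Inhibitor added a few minutes before substrate and enzyme. Activity normalized to uninhibited control; mean of at least two separate experiments.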

[3] = tested on: Bacillus cereus; experiment: Compound was tested for the inhibition of Phosphatidylinositol-Specific Phospholipase C (PI-PLC) in the presence of PEG-600 at concentration of 40.0 mM; design: scale not given: the % may be the effect or the level left
Summary of the method: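 Recombinant B. cereus PI-PLC (E. coli periplasmic prep), final 5 nM, with 0.25 mM NPIP (D-enantiomer) in 90% crystallization precipitant solution (33% PEG-600, 0.16 M trisodium citrate-HCl pH 7.35, 46 mM HEPES pH 7), 25 °C. Inhibitor preincubated a few minutes before substrate and enzyme. p-Nitrophenolate followed at 399 nm for 4 min; activity normalized to uninhibited control.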

IC50 [1] [µM] | further results | Compound
2000 | – | O[C@H]1[C@@H](O)[C@@H](O)[C@@H](O)[C@@H](O)[C@@H]1O
23 | – | CCCCCCOCC(CCP(=O)(O)OC)OCCCCCC (stereo not drawn)
56 | – | O=P(O)(O)OC1C(O)C(O)C(O)C(O)C1O (stereo in doubt; form 2)
43 | – | O=P(O)(O)OC1C(O)C(O)C(O)C(O)C1O (stereo in doubt; form 1) [listing 1 of 2 here]
12 | Activity [2]: 14%; Activity ([3]; 0.17 mM, in the assay text read “0.17 mM” for “40.0 mM”): 102% | CCCCCCCCOCC(COP(=O)(O)OC)OCCCCCCCC (stereo not drawn)
60 | – | CCCCCCOCC(CCP(=O)(O)O)OCCCCCC (stereo not drawn)
53 | – | CCCCCCOCC(COP(=O)(O)OC)OCCCCCC (stereo not drawn)
3 | – | O=C1C(O)C(O)C(O)C(O)C1O (racemic)
118 | – | CCCCCC(=O)OCC(COP(=O)(O)OC)OC(=O)CCCCC (stereo not drawn)
235 | – | CCCCCOCC(COP(=O)(O)OC)OCCCCC (stereo not drawn)
34 | – | CCCCCCOCC(CC(F)(F)P(=O)(O)OC1C(O)C(O)C(O)C(O)C1O)OCCCCCC (stereo not drawn)
187 | – | CCCCCC(=O)OCC(COP(=O)(O)O)OC(=O)CCCCC (stereo not drawn)
133 | – | O=C1C(O)C(O)C(O)C(O)C1O (stereo in doubt)
135000 | – | O=P1(O)OC2C(O)C(O)C(O)C(O)C2O1 (stereo not drawn)
45 | – | CCCCCCOCC(CC(F)(F)P(=O)(O)O)OCCCCCC (stereo not drawn)
> 50000 | – | O[C@@H]1[C@H](O)[C@@H](O)[C@@H](O)[C@@]2(CO2)[C@@H]1O
410000 | – | O[C@H]1[C@H](O)[C@@H](O)[C@H](O)[C@@H](O)[C@@H]1O [SCYLLITOL]
18 | Activity [2]: 25%; Activity ([3]; 0.25 mM, in the assay text read “0.25 mM” for “40.0 mM”): 100% | CCCCCCOCC(CCP(=O)(O)OC1C(O)C(O)C(O)C(O)C1O)OCCCCCC (stereo not drawn)
10000 | Activity [2]: 18%; Activity ([3]; 40.0 mM): 22% | O[C@H]1[C@H](O)[C@@H](O)[C@H](O)[C@@H](O)[C@H]1O [INOSITOL]
55 | – | CCCCCCOCC(COP(=O)(O)O)OCCCCCC (stereo not drawn)
– | Activity [2]: 69%; Activity ([3]; 16.0 mM, in the assay text read “16.0 mM” for “40.0 mM”): 56% | O=P(O)(O)OC1C(O)C(O)C(O)C(O)C1O (stereo in doubt; form 1) [listing 2 of 2 here]
